In ChEMBL document CHEMBL4376814, “Novel cyclin-dependent kinase 9 (CDK9) inhibitor with suppression of cancer stemness activity against non-small-cell lung cancer” (Eur J Med Chem, 2019):
The source made the active and inactive calls. The calls are words filed in the database; no cut-off is given here.

Experiments:
[1] = target: T1, CDK4/Cyclin D3 (Homo sapiens) (UniProt P11802+P30281); assay: Inhibition of recombinant full-length human CDK4/cyclinD3 at 1 uM using Rb fragment as substrate measured after 40 mins in presence of [gamma33P]ATP by scintillation counting method relative to control; type: protein-complex assay
Method in brief: (§1)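 Percent inhibition of kinase activity at a single compound concentration, measured by the outsourced Eurofins KinaseProfiler panel. Values are the mean of two independent experiments.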

[2] = target: T2, CDK6/cyclin D3 (Homo sapiens) (UniProt P30281+Q00534); assay: Inhibition of recombinant full-length human CDK6/cyclinD3 at 1 uM using histone H1 as substrate measured after 40 mins in presence of [gamma33P]ATP by scintillation counting method relative to control; type: protein-complex assay; method in brief: as §1
[3] = target: T3, CDK9/cyclin T1 (Homo sapiens) (UniProt O60563+P50750); assay: Inhibition of recombinant full-length human CDK9/cyclinT1 at 1 uM using KTFCGTPEYLAPEVRREPRILSEEEQEMFRDFDYIADWC peptide as substrate measured after 40 mins in presence of [gamma33P]ATP by scintillation counting method relative to control; type: protein-complex assay; method in brief: as §1
[4] = target: T1, CDK4/Cyclin D3 (Homo sapiens); assay: Inhibition of recombinant full-length human CDK4/cyclinD3 at 500 nM using Rb fragment as substrate measured after 40 mins in presence of [gamma33P]ATP by scintillation counting method relative to control; type: protein-complex assay; method in brief: as §1
[5] = target: T2, CDK6/cyclin D3 (Homo sapiens); assay: Inhibition of recombinant full-length human CDK6/cyclinD3 at 500 nM using histone H1 as substrate measured after 40 mins in presence of [gamma33P]ATP by scintillation counting method relative to control; type: protein-complex assay; method in brief: as §1
[6] = target: T3, CDK9/cyclin T1 (Homo sapiens); assay: Inhibition of recombinant full-length human CDK9/cyclinT1 at 500 nM using KTFCGTPEYLAPEVRREPRILSEEEQEMFRDFDYIADWC peptide as substrate measured after 40 mins in presence of [gamma33P]ATP by scintillation counting method relative to control; type: protein-complex assay; method in brief: as §1
A549 [7] = assay: Antiproliferative activity against human A549 cells assessed as inhibition of cell viability at 1 uM after 72 hrs by CCK-8 assay relative to control; type: functional; conditions: A549, 72 h
Method in brief: (§2)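 Single-concentration viability screen using CCK-8. Cells were seeded at 3000/well and treated for 72 h. A450 read after 1-4 h with reagent. Percent inhibition calculated against untreated control and blank wells as (Ac−As)/(Ac−Ab)×100%.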

A549 [8] = assay: Antiproliferative activity against human A549 cells assessed as inhibition of cell viability at 10 uM after 72 hrs by CCK-8 assay relative to control; type: functional; conditions: A549, 72 h; method in brief: as §2
NCI-H1299 [9] = assay: Antiproliferative activity against human H1299 cells assessed as inhibition of cell viability at 1 uM after 72 hrs by CCK-8 assay relative to control; type: functional; conditions: NCI-H1299, 72 h; method in brief: as §2
NCI-H1299 [10] = assay: Antiproliferative activity against human H1299 cells assessed as inhibition of cell viability at 10 uM after 72 hrs by CCK-8 assay relative to control; type: functional; conditions: NCI-H1299, 72 h; method in brief: as §2
CDK9/cyclin T1 = CDK9/cyclin T1 (Homo sapiens, UniProt P50750); assay: Inhibition of recombinant full-length human CDK9/cyclinT1 using KTFCGTPEYLAPEVRREPRILSEEEQEMFRDFDYIADWC peptide as substrate measured after 40 mins in presence of [gamma33P]ATP by scintillation counting method; type: protein-complex assay
Method in brief: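 IC50 against CDK9/cyclin T1, determined by the outsourced Eurofins KinaseProfiler service. Values are the mean of two independent experiments.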

Sequence of CDK9/cyclin T1 (O60563 whole entry): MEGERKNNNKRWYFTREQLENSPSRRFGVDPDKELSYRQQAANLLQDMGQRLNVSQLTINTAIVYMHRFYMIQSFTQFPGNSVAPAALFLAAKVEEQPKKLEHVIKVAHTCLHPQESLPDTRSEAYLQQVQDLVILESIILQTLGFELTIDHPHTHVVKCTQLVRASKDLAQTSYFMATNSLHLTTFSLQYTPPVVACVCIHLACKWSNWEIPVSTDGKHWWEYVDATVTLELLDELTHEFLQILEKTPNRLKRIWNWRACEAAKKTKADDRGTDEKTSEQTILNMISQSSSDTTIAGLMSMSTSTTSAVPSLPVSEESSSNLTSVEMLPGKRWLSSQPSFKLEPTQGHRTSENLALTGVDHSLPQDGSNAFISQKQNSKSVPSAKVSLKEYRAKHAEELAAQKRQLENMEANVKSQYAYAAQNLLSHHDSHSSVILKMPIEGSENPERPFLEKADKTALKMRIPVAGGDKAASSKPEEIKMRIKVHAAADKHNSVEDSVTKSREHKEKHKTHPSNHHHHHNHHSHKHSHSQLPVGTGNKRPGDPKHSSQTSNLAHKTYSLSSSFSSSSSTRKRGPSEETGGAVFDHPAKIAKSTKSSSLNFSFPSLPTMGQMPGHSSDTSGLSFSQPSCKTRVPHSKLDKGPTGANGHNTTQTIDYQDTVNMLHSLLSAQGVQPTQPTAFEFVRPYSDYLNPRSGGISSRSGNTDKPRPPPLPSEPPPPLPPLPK
Sequence of CDK9/cyclin T1 (P50750 whole entry): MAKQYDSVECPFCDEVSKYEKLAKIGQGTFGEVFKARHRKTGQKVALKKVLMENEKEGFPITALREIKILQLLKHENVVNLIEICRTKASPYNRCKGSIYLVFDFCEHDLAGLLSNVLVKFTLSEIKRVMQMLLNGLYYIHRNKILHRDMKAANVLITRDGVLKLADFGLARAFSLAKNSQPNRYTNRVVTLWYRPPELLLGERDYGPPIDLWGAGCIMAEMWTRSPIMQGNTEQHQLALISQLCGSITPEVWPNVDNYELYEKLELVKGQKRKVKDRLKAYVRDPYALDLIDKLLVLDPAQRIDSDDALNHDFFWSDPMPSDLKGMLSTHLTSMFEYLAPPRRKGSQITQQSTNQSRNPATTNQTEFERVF

SMILES | inhibition [1] [%] | inhibition [2] | inhibition [3] [%] | inhibition [4] [%] | inhibition [5] [%] | inhibition [6] [%] | inhibition at 1 µM (A549 [7]) [%] | inhibition at 10 µM (A549 [8]) [%] | inhibition at 1 µM (NCI-H1299 [9]) [%] | inhibition at 10 µM (NCI-H1299 [10]) [%] | IC50 (CDK9/cyclin T1) [nM]
CN(C)C(=O)c1cc2cnc(Nc3ccc(S(=O)(=O)NCCCN=C=S)cc3)nc2n1C1CCCC1 | 90 | 89% | 97 | 85 | 59 | 96 | 58.9 | 102 | 41.3 | 72.8 | 
CN(C)C(=O)c1cc2cnc(Nc3ccc(N4CCN(C(=O)CCCCCCCN=C=S)CC4)cn3)nc2n1C1CCCC1 | 98 | 93% | 58 | 91 | 62 | 3 |  |  |  |  | 
CN(C)C(=O)c1cc2cnc(Nc3ccc(S(=O)(=O)NCCCCCN=C=S)cc3)nc2n1C1CCCC1 | 91 | 89% | 98 | 85 | 51 | 95 | 56.6 | 102 | 52.1 | 83.4 | 
CN(C)C(=O)c1cc2cnc(Nc3ccc(C(=O)NCCCCCN=C=S)cn3)nc2n1C1CCCC1 | 94 | 87% | 87 | 94 | 55 | 37 |  |  |  |  | 
CN(C)C(=O)c1cc2cnc(Nc3ccc(NC(=O)CCCCCN=C=S)cc3)nc2n1C1CCCC1 | 96 | 90% | 97 | 99 | 64 | 99 | 56.1 | 100 | 34.3 | 85 | 
CN(C)C(=O)c1cc2cnc(Nc3ccc(NC(=O)CCCCCCCN=C=S)c(F)c3)nc2n1C1CCCC1 | 86 | 69% | 87 | 75 | 51 | 76 |  |  |  |  | 
CN(C)C(=O)c1cc2cnc(Nc3ccc(C(=O)NCCCCCCCN=C=S)cn3)nc2n1C1CCCC1 | 84 | 64% | 73 | 91 | 46 | 18 |  |  |  |  | 
CN(C)C(=O)c1cc2cnc(Nc3ccccc3NC(=O)CCCCCCCN=C=S)nc2n1C1CCCC1 | 14 | 1% | 11 |  |  |  |  |  |  |  | 
CN(C)C(=O)c1cc2cnc(Nc3ccc(C(=O)NCCCCCCN=C=S)cn3)nc2n1C1CCCC1 | 95 | 82% | 73 | 93 | 52 | 27 |  |  |  |  | 
CN(C)C(=O)c1cc2cnc(Nc3ccc(N=C=S)cc3)nc2n1C1CCCC1 | 94 | 72% | 96 | 89 | 43 | 93 | 44.4 | 97.9 | 46.9 | 83.7 | 
CN(C)C(=O)c1cc2cnc(Nc3ccc(C(=O)NCCCCCN=C=S)cc3O)nc2n1C1CCCC1 | 59 | 60% | 92 |  |  | 91 | 23.1 | 30.7 | 22.6 | 80.7 | 33
CN(C)C(=O)c1cc2cnc(Nc3ccc(C(=O)NCCCCCN=C=S)cc3)nc2n1C1CCCC1 | 97 | 94% | 97 | 101 | 79 | 97 | 29.3 | 100 | 50.3 | 76.5 | 
CN(C)C(=O)c1cc2cnc(Nc3ccc(C(=O)NCCCCCCN=C=S)cc3)nc2n1C1CCCC1 | 98 | 92% | 96 | 101 | 63 | 67 | 35.8 | 100 | 49.4 | 85 | 
CN(C)C(=O)c1cc2cnc(Nc3ccc(NC(=O)CCCN=C=S)cc3)nc2n1C1CCCC1 | 98 | 93% | 98 | 99 | 70 | 99 | 56.1 | 102 | 39.7 | 78.8 | 
O=C(CCCCCCCN=C=S)Nc1ccc(Nc2ncc3nnn(C4CCCC4)c3n2)cc1 | 19 | 42% | 78 |  |  | 34 |  |  |  |  | 
CN(C)C(=O)c1cc2cnc(Nc3ccc(C(=O)NCCCN=C=S)cc3)nc2n1C1CCCC1 | 99 | 94% | 98 | 98 | 69 | 100 | 32.9 | 102 | 65.1 | 91.2 | 
CN(C)C(=O)c1cc2cnc(Nc3ccc(C(=O)NCCCN=C=S)cn3)nc2n1C1CCCC1 | 95 | 89% | 84 | 92 | 54 | 40 |  |  |  |  | 
CN(C)C(=O)c1cc2cnc(Nc3ccc(NC(=O)CCCCN=C=S)cc3)nc2n1C1CCCC1 | 97 | 93% | 97 | 100 | 71 | 99 | 38.2 | 102 | 58.6 | 82.5 | 
CN(C)C(=O)c1cc2cnc(Nc3ccc(CNC(=O)CCCCCCCN=C=S)cc3)nc2n1C1CCCC1 | 93 | 81% | 95 | 89 | 63 | 90 | 17.8 | 98.9 | 53.8 | 91.7 | 
CN(C)C(=O)c1cc2cnc(Nc3ccc(NC(=O)CCCCCCCN=C=S)cc3C(F)(F)F)nc2n1C1CCCC1 | 63 | 1% | 72 |  |  | 79 |  |  |  |  | 
CN(C)C(=O)c1cc2cnc(Nc3ccc(NC(=O)CCCCCCN=C=S)cc3)nc2n1C1CCCC1 | 97 | 86% | 99 | 99 | 65 | 98 | 43.3 | 102 | 50.9 | 80.9 | 
CN(C)C(=O)c1cc2cnc(Nc3ccc(C(=O)NCCCCN=C=S)cn3)nc2n1C1CCCC1 | 95 | 88% | 85 | 91 | 53 | 41 |  |  |  |  | 
CN(C)C(=O)c1cc2cnc(Nc3ccc(C(=O)NCCCCN=C=S)cc3)nc2n1C1CCCC1 | 98 | 93% | 99 | 99 | 79 | 98 | 30.2 | 102 | 55.2 | 74.2 | 
CN(C)C(=O)c1cc2cnc(Nc3ccc(C(=O)NCCCCCCN=C=S)cc3O)nc2n1C1CCCC1 | 45 | 47% | 81 |  |  | 5 |  |  |  |  | 
CN(C)C(=O)c1cc2cnc(Nc3ccc(C(=O)NCCCCCCCN=C=S)cc3O)nc2n1C1CCCC1 | 37 | 42% | 84 |  |  | 7 |  |  |  |  | 
CN(C)C(=O)c1cc2cnc(Nc3ccc(S(=O)(=O)NCCCCN=C=S)cc3)nc2n1C1CCCC1 | 90 | 92% | 98 | 91 | 64 | 99 | 39.4 | 101 | 29.9 | 72.7 | 
CN(C)C(=O)c1cc2cnc(NNC(=O)CCCCCCCN=C=S)nc2n1C1CCCC1 | 14 | inactive | 17 |  |  |  |  |  |  |  | 
